Here are results for 22 compounds from ChEMBL document CHEMBL1129653, “Synthesis and quantitative structure-activity relationship of a novel series of small conductance Ca(2+)-activated K+ channel blockers related to dequalinium” (J Med Chem, 1996).

The nature of test [1]: Equieffective molar ratio of compound to inhibit hyperpolarization in cultured rat sympathetic neurons. The format is functional, Sympathetic neuron. The method in brief: (§1)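 Rat sympathetic neurons dissociated, plated on laminin-coated dishes and cultured 3–10 days, then perfused with physiological salt solution (mM: NaCl 118, KCl 4.8, CaCl2 2.5). AHP inhibition taken as the peak difference between control and blocker records, as % of control AHP. Dequalinium reference run in each series. EMR is test-compound IC50 divided by dequalinium IC50 from the same experiment; IC50 by Hill fit, ≥3 cells.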

Test [2] deals with T1, Small conductance calcium-activated potassium channel (Rattus norvegicus, UniProt P70604+P70606+P70605). The experiment in a line: SKCa-blocking activity by its ability to inhibit after hyperpolarization (AHP) in cultured rat sympathetic neurons. The format is functional, cell-based. The following applies: sympathetic neuron. Summed up: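 AHP block was the peak of the digitally subtracted control-minus-drug record, as % of control AHP at the same time point. IC50 came from a Hill equation fit over at least three cells. Test concentrations above 10–30 µM were generally avoided.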

The nature of test [3]: Equieffective molar ratio of compound to inhibit hyperpolarization in cultured rat sympathetic neurons; No activity up to this concentration. In kind it is functional, Sympathetic neuron. Summed up:
as §1

Test [4] has as its target T1, Small conductance calcium-activated potassium channel. The experiment in a line: SKCa-blocking activity as inhibitino of after hyperpolarization (AHP) in cultured rat sympathetic neurons; No activity at maximal dose used. The format is functional, cell-based. To be noted: sympathetic neuron. Summed up: (§2)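 Cultured rat sympathetic neurons (laminin-coated dishes, 3–10 days) were perfused with physiological salt solution (mM: NaCl 118, KCl 4.8, CaCl2 2.5). AHP block was the peak of the digitally subtracted control-minus-drug record, as % of control AHP at the same time point. IC50 came from a Hill equation fit over at least three cells. Test concentrations above 10–30 µM were generally avoided.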

Test [5] can be described thus: Equieffective molar ratio of compound to inhibit hyperpolarization in cultured rat sympathetic neurons; Insufficient activity up to this concentration to determine. The format is functional, Sympathetic neuron. The method in brief:
as §1

Test [6] concerns the target T1, Small conductance calcium-activated potassium channel. Briefly: SKCa-blocking activity as inhibition of after hyperpolarization (AHP) in cultured rat sympathetic neurons; Insufficient activity at maximal dose used. The format is functional, cell-based. The following applies: sympathetic neuron. The method in brief: as §2

The IC50 is the concentration needed to halve the response being measured. With `Cc1cc(NCCCCCCCCCCNc2cc(C)[n+](CCC(c3ccccc3)c3ccccc3)c3ccccc23)c2ccccc2[n+]1CCC(c1ccccc1)c1ccccc1`, in test [1], the Ratio is 6.2. Also, in test [2], the concentration for half-maximal inhibition (IC50) was found to be 4300 nM. Consider `Cc1cc(NCCCCCCCCCCNc2cc(C)nc3ccccc23)c2ccccc2n1` [QUINDECAMINE], for which, in test [1], the Ratio turned out to be 3.6. Moreover, the concentration for half-maximal inhibition (IC50) in test [2] came to 2500 nM. `C[n+]1ccc(SCCCCCCCCCCSc2cc[n+](C)c3ccccc23)c2ccccc21`: in test [1], the Ratio was determined as 6.2. Further, the half-maximal inhibitory concentration (IC50) in test [2] turned out to be 3700 nM.

Take `C[n+]1ccc(NCCCCCCCCNc2cc[n+](C)c3ccccc23)c2ccccc21`: the Ratio in test [1] was determined as 3.1. In addition, the IC50 in test [2] amounted to 2700 nM.

With `c1ccc(C[n+]2ccc(NCCCCCCCCCCNc3cc[n+](Cc4ccccc4)c4ccccc34)c3ccccc32)cc1`, the Ratio in test [1] turned out to be 1. Besides, the IC50 in test [2] was 700 nM.

Consider `Cc1cc(NCCCCCCCCCCNc2cc(C)[n+](Cc3ccccc3)c3ccccc23)c2ccccc2n1`, for which, in test [1], the Ratio came to 2.4. Further, in test [2], the IC50 stood at 1300 nM. Turning to `Cc1cc(NCCCCCCCCCCCCNc2cc(C)[n+](Cc3ccccc3)c3ccccc23)c2ccccc2n1`, the Ratio in test [1] is listed as 8. In addition, the IC50 in test [2] stood at 4400 nM.

Take `C[n+]1ccc(NCCCCCCCCCCNc2cc[n+](C)c3ccccc23)c2ccccc21`: the Ratio in test [1] came out at 1.9. The IC50 in test [2] came out at 2100 nM. On the same counts, the results for `Cc1cc(NCCCCCCCCCCNc2cc(C)[n+](Cc3ccccc3)c3ccccc23)c2ccccc2[n+]1Cc1ccccc1` are 0.6 and 400 nM. For the compound `Cc1cc(N)c2ccccc2[n+]1CCCCCCCCCC[n+]1c(C)cc(N)c2ccccc21.[Cl-].[Cl-]` [DEQUALINIUM CHLORIDE], the IC50 in test [2] was found to be 1000 nM. With `Cc1cc(NCCCCCCCCCCCCNc2cc(C)nc3ccccc23)c2ccccc2n1`, the Ratio in test [1] amounted to 7.1. Moreover, the IC50 in test [2] came to 3800 nM. Consider `c1ccc2c(CCCCCCCCCCCCc3ccnc4ccccc34)ccnc2c1`, for which the Ratio in test [3] was over 10. Also, in test [4], the IC50 was over 10000 nM. Turning to `C[n+]1ccc(CCCCCCCCCCCCc2cc[n+](C)c3ccccc23)c2ccccc21`, the Ratio in test [1] was 5.9. The IC50 in test [2] was 3900 nM.

With `c1ccc2c(OCCCCCCCCCCOc3ccnc4ccccc34)ccnc2c1`, the Ratio in test [1] was found to be 16. The IC50 in test [2] is 18000 nM. On the same counts, the results for `COc1cc(C[n+]2c(C)cc(NCCCCCCCCCCNc3cc(C)[n+](Cc4cc(OC)cc(OC)c4)c4ccccc34)c3ccccc32)cc(OC)c1` are 2.1 and 1700 nM.

As for `c1ccc2c(SCCCCCCCCCCSc3ccnc4ccccc34)ccnc2c1`, the Ratio in test [5] was over 10. Moreover, the IC50 in test [6] was over 10000 nM.

In the case of `C[n+]1ccc(OCCCCCCCCCCOc2cc[n+](C)c3ccccc23)c2ccccc21`, in test [1], the Ratio was 7.2. Moreover, in test [2], the IC50 was 6800 nM. With `c1ccc2c(NCCCCCCCCCCNc3ccnc4ccccc34)ccnc2c1`, the Ratio in test [1] was 3.5. On to `COc1cc(C[n+]2c(C)cc(NCCCCCCCCCCNc3cc(C)nc4ccccc34)c3ccccc32)cc(OC)c1`, for which, in test [1], the Ratio was 1.2. In addition, the IC50 in test [2] was 750 nM. Take `C[n+]1ccc(NCCCCCCCCCCNc2cc[n+](C)c3cc(Cl)ccc23)c2ccc(Cl)cc21`: the Ratio in test [1] was 1.5. In test [2], the half-inhibitory concentration (IC50) was found to be 1300 nM. On the same counts, the results for `C[n+]1ccc(CCCCCCCCCCc2cc[n+](C)c3ccccc23)c2ccccc21` are 26 and 40000 nM. On the same counts, the results for `Cc1cc(NCCCCCCCCCCCCNc2cc(C)[n+](Cc3ccccc3)c3ccccc23)c2ccccc2[n+]1Cc1ccccc1` are 4 and 2400 nM.
